Assay results: ChEMBL document CHEMBL1287747, “Highly active antimycobacterial derivatives of benzoxazine” (2010)
Values after ≈ are worked out from the molar mass of the structure shown.

Assays:
Type in all cases: functional
[1] = system: Mycobacterium tuberculosis; test: Antimycobacterial activity against Mycobacterium tuberculosis CNCTC My 331/88 after 14 days by microdilution method; conditions: CNCTC My 331/88, 336 h
Outline: (§1)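 Strains from the Czech National Collection of Type Cultures, tested by dilution micromethod in Šula semisynthetic medium. Incubated at 37 °C and read at 14 and 21 days. MIC is the lowest concentration inhibiting growth.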

[2] = system: Mycobacterium tuberculosis; test: Antimycobacterial activity against Mycobacterium tuberculosis CNCTC My 331/88 after 21 days by microdilution method; conditions: CNCTC My 331/88, 504 h; outline: as §1
Mycobacterium avium [3] = test: Antimycobacterial activity against Mycobacterium avium CNCTC My 330/88 after 14 days by microdilution method; conditions: CNCTC My 330/88, 336 h; outline: as §1
Mycobacterium avium [4] = test: Antimycobacterial activity against Mycobacterium avium CNCTC My 330/88 after 21 days by microdilution method; conditions: CNCTC My 330/88, 504 h; outline: as §1
Mycobacterium kansasii [5] = test: Antimycobacterial activity against Mycobacterium kansasii CNCTC My 235/80 after 14 days by microdilution method; conditions: CNCTC My 235/80, 336 h; outline: as §1
Mycobacterium kansasii [6] = test: Antimycobacterial activity against Mycobacterium kansasii CNCTC My 235/80 after 21 days by microdilution method; conditions: CNCTC My 235/80, 504 h; outline: as §1
Mycobacterium kansasii [7] = test: Antimycobacterial activity against Mycobacterium kansasii 6509/96 after 14 days by microdilution method; conditions: 6509/96, 336 h
Outline: (§2)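 Clinical isolate that, unlike the standard strain, is not isoniazid-resistant. Tested by dilution micromethod in Šula semisynthetic medium, with compounds added in DMSO at final 1000 down to 0.25 µmol/L in twofold steps. Löwenstein-Jensen plate used as inoculum sterility and growth control. Incubated at 37 °C and read at 14 and 21 days. MIC is the lowest concentration inhibiting growth.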

Mycobacterium kansasii [8] = test: Antimycobacterial activity against Mycobacterium kansasii 6509/96 after 21 days by microdilution method; conditions: 6509/96, 504 h; outline: as §2

SMILES	MIC [1] [µM]	MIC [2] [µM]	MIC (Mycobacterium avium [3]) [µM]	MIC (Mycobacterium avium [4]) [µM]	MIC (Mycobacterium kansasii [5]) [µM]	MIC (Mycobacterium kansasii [6]) [µM]	MIC (Mycobacterium kansasii [7]) [µM]	MIC (Mycobacterium kansasii [8]) [µM]
Cc1ccc2c(=S)n(-c3ccc(C(C)C)cc3)c(=S)oc2c1	0.5 (≈ 0.164 µg/mL)	1 (≈ 0.327 µg/mL)	0.5 (≈ 0.164 µg/mL)	0.5 (≈ 0.164 µg/mL)	2 (≈ 0.655 µg/mL)	4 (≈ 1.31 µg/mL)	1 (≈ 0.327 µg/mL)	2 (≈ 0.655 µg/mL)
CCC(C)c1ccc(-n2c(=S)oc3ccc(Br)cc3c2=S)cc1 (stereo not given)	1 (≈ 0.406 µg/mL)	2 (≈ 0.813 µg/mL)	32 (≈ 13 µg/mL)	32 (≈ 13 µg/mL)	4 (≈ 1.63 µg/mL)	8 (≈ 3.25 µg/mL)	2 (≈ 0.813 µg/mL)	4 (≈ 1.63 µg/mL)
CCC(C)c1ccc(-n2c(=S)oc3ccc(Cl)cc3c2=S)cc1 (stereo not given)	1 (≈ 0.362 µg/mL)	2 (≈ 0.724 µg/mL)	16 (≈ 5.79 µg/mL)	32 (≈ 11.6 µg/mL)	8 (≈ 2.9 µg/mL)	16 (≈ 5.79 µg/mL)	4 (≈ 1.45 µg/mL)	8 (≈ 2.9 µg/mL)
CCC(C)c1ccc(-n2c(=S)oc3cc(Cl)ccc3c2=S)cc1 (stereo not given)	1 (≈ 0.362 µg/mL)	1 (≈ 0.362 µg/mL)	4 (≈ 1.45 µg/mL)	8 (≈ 2.9 µg/mL)	4 (≈ 1.45 µg/mL)	8 (≈ 2.9 µg/mL)	1 (≈ 0.362 µg/mL)	2 (≈ 0.724 µg/mL)
CCCCc1ccc(-n2c(=S)oc3ccc(Cl)cc3c2=S)cc1	2 (≈ 0.724 µg/mL)	4 (≈ 1.45 µg/mL)	8 (≈ 2.9 µg/mL)	16 (≈ 5.79 µg/mL)	8 (≈ 2.9 µg/mL)	8 (≈ 2.9 µg/mL)	8 (≈ 2.9 µg/mL)	8 (≈ 2.9 µg/mL)
CC(C)c1ccc(-n2c(=O)oc3ccc(Br)cc3c2=O)cc1	2 (≈ 0.72 µg/mL)	4 (≈ 1.44 µg/mL)	8 (≈ 2.88 µg/mL)	16 (≈ 5.76 µg/mL)	8 (≈ 2.88 µg/mL)	8 (≈ 2.88 µg/mL)	4 (≈ 1.44 µg/mL)	8 (≈ 2.88 µg/mL)
CC(C)c1ccc(-n2c(=O)oc3ccc(Cl)cc3c2=O)cc1	4 (≈ 1.26 µg/mL)	8 (≈ 2.53 µg/mL)	32 (≈ 10.1 µg/mL)	32 (≈ 10.1 µg/mL)	8 (≈ 2.53 µg/mL)	16 (≈ 5.05 µg/mL)	8 (≈ 2.53 µg/mL)	16 (≈ 5.05 µg/mL)
CC(C)c1ccc(-n2c(=O)oc3cc(Cl)ccc3c2=O)cc1	4 (≈ 1.26 µg/mL)	4 (≈ 1.26 µg/mL)	8 (≈ 2.53 µg/mL)	16 (≈ 5.05 µg/mL)	8 (≈ 2.53 µg/mL)	16 (≈ 5.05 µg/mL)	8 (≈ 2.53 µg/mL)	8 (≈ 2.53 µg/mL)
CC(C)(C)c1ccc(-n2c(=S)oc3cc(Cl)ccc3c2=S)cc1	0.5 (≈ 0.181 µg/mL)	0.5 (≈ 0.181 µg/mL)	2 (≈ 0.724 µg/mL)	4 (≈ 1.45 µg/mL)	2 (≈ 0.724 µg/mL)	4 (≈ 1.45 µg/mL)	2 (≈ 0.724 µg/mL)	4 (≈ 1.45 µg/mL)
CC(C)(C)c1ccc(-n2c(=S)oc3ccc(F)cc3c2=S)cc1	0.5 (≈ 0.173 µg/mL)	0.5 (≈ 0.173 µg/mL)	0.5 (≈ 0.173 µg/mL)	1 (≈ 0.345 µg/mL)	8 (≈ 2.76 µg/mL)	8 (≈ 2.76 µg/mL)	4 (≈ 1.38 µg/mL)	8 (≈ 2.76 µg/mL)
CCC(C)c1ccc(-n2c(=O)oc3ccc(Br)cc3c2=O)cc1 (stereo not given)	4 (≈ 1.5 µg/mL)	8 (≈ 2.99 µg/mL)	16 (≈ 5.99 µg/mL)	32 (≈ 12 µg/mL)	8 (≈ 2.99 µg/mL)	8 (≈ 2.99 µg/mL)	8 (≈ 2.99 µg/mL)	16 (≈ 5.99 µg/mL)
CCC(C)c1ccc(-n2c(=O)oc3ccc(Cl)cc3c2=O)cc1 (stereo not given)	4 (≈ 1.32 µg/mL)	8 (≈ 2.64 µg/mL)	32 (≈ 10.6 µg/mL)	32 (≈ 10.6 µg/mL)	16 (≈ 5.28 µg/mL)	16 (≈ 5.28 µg/mL)	16 (≈ 5.28 µg/mL)	16 (≈ 5.28 µg/mL)
CCC(C)c1ccc(-n2c(=O)oc3cc(Cl)ccc3c2=O)cc1 (stereo not given)	4 (≈ 1.32 µg/mL)	4 (≈ 1.32 µg/mL)	8 (≈ 2.64 µg/mL)	8 (≈ 2.64 µg/mL)	8 (≈ 2.64 µg/mL)	8 (≈ 2.64 µg/mL)	8 (≈ 2.64 µg/mL)	8 (≈ 2.64 µg/mL)
CC(C)(C)c1ccc(-n2c(=O)oc3cc(Cl)ccc3c2=O)cc1	4 (≈ 1.32 µg/mL)	4 (≈ 1.32 µg/mL)	4 (≈ 1.32 µg/mL)	8 (≈ 2.64 µg/mL)	8 (≈ 2.64 µg/mL)	16 (≈ 5.28 µg/mL)	8 (≈ 2.64 µg/mL)	8 (≈ 2.64 µg/mL)
CCC(C)c1ccc(-n2c(=O)oc3cc(Cl)ccc3c2=S)cc1 (stereo not given)	1 (≈ 0.346 µg/mL)	2 (≈ 0.692 µg/mL)	8 (≈ 2.77 µg/mL)	8 (≈ 2.77 µg/mL)	4 (≈ 1.38 µg/mL)	8 (≈ 2.77 µg/mL)	1 (≈ 0.346 µg/mL)	2 (≈ 0.692 µg/mL)
CCCCc1ccc(-n2c(=O)oc3ccc(Cl)cc3c2=S)cc1	1 (≈ 0.346 µg/mL)	2 (≈ 0.692 µg/mL)	8 (≈ 2.77 µg/mL)	16 (≈ 5.53 µg/mL)	8 (≈ 2.77 µg/mL)	16 (≈ 5.53 µg/mL)	4 (≈ 1.38 µg/mL)	4 (≈ 1.38 µg/mL)
CC(C)(C)c1ccc(-n2c(=O)oc3cc(Cl)ccc3c2=S)cc1	2 (≈ 0.692 µg/mL)	2 (≈ 0.692 µg/mL)	4 (≈ 1.38 µg/mL)	8 (≈ 2.77 µg/mL)	4 (≈ 1.38 µg/mL)	8 (≈ 2.77 µg/mL)	2 (≈ 0.692 µg/mL)	4 (≈ 1.38 µg/mL)
CCc1ccc(-n2c(=S)oc3ccc(Br)cc3c2=S)cc1	1 (≈ 0.378 µg/mL)	2 (≈ 0.757 µg/mL)	62.5 (≈ 23.6 µg/mL)	62.5 (≈ 23.6 µg/mL)	8 (≈ 3.03 µg/mL)	16 (≈ 6.05 µg/mL)	4 (≈ 1.51 µg/mL)	8 (≈ 3.03 µg/mL)
CC(C)c1ccc(-n2c(=S)oc3cc(Cl)ccc3c2=S)cc1	0.5 (≈ 0.174 µg/mL)	1 (≈ 0.348 µg/mL)	8 (≈ 2.78 µg/mL)	8 (≈ 2.78 µg/mL)	4 (≈ 1.39 µg/mL)	8 (≈ 2.78 µg/mL)	4 (≈ 1.39 µg/mL)	4 (≈ 1.39 µg/mL)
NNC(=O)c1ccncc1 [ISONIAZID]	0.5 (≈ 0.0686 µg/mL)	0.5 (≈ 0.0686 µg/mL)	> 250	> 250	> 250	> 250	8 (≈ 1.1 µg/mL)	8 (≈ 1.1 µg/mL)
